Most compounds without a hit are left out; they make up all but 2.3% or so of the library.
G6PDH CS: counter-screen for G6PDH assay hits: L. mesenteroides G6PDH inhibition; 200,000 tested, 0.12% active; Purified L. mesenteroides G6PDH, diaphorase/resazurin coupled fluorescence, 45 min; AID 1020; inhibition, % at 5 µM; in the data active = inhibition above about 50%
FLuc inh counter: Photinus pyralis luciferase inhibition counter-screen. inhibition, % at 10 µM. 200,000 tested, 1.5% active. ATPLite firefly luciferase biochemical luminescence, 10 min;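 active = inhibition above about 50% when tested at 10 µM, limit read from the data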
Target sequence (P08659 whole entry, looked up): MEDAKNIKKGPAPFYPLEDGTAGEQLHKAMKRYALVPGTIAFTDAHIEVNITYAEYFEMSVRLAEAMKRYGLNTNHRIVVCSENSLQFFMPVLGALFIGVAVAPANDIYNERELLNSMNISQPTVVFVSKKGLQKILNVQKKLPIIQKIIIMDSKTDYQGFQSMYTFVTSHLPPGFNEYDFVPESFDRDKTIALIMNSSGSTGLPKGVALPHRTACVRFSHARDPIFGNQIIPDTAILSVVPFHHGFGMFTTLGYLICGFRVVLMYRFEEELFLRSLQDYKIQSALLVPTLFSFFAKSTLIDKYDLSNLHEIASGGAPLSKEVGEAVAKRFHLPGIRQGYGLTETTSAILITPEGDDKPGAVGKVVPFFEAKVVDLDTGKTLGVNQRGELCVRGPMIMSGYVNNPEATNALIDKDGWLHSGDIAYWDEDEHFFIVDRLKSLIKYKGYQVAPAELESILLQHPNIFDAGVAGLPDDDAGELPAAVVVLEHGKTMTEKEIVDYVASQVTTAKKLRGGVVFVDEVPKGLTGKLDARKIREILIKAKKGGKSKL
Diaph act CS: activates diaphorase or chemically reduces, flagging diaphorase assay artifacts; activation factor at 20 µM; Diaphorase/resazurin coupled assay, resorufin fluorescence, 16 min; hits give high values; 1 = vehicle wells, 0 = NADH-free wells; 190,000 tested, 0.005% active;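 active = diaphorase activity raised at least twofold by the compound at 20 µM; inactive = activation factor below 2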
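Measured by – red resorufin fluorescence at 544/590 nm excitation/emission · Test system – Clostridium kluyveri diaphorase, purified enzyme · Incubation – reaction time 16 min, room temperature · Buffer or medium – 50 mM HEPES pH 7.4 with 4.542 mM MgCl2, 0.005% Tween 20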
Diaphorase inh: diaphorase inhibition or chemical oxidation counter-screen; diaphorase resazurin-to-resorufin fluorescence, NADH, 16 min; bacterial (C. kluyveri) enzyme, not human; inhibition, % at 20 µM; 190,000 tested, 0.69% active; AID 1217;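 active = primary screen inhibition at 20 µM above a set limit, cut at about 50% in these data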;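 also: plate controls were DMSO with full reaction for no effect and wells lacking NADH for full effect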
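Test system: bacterial diaphorase enzyme (C. kluyveri); Quantity: 0.14 U/mL diaphorase, enzyme working solution; Times: reaction incubation of 16 min at room temperature; Measured by: fluorescence of resorufin formed from resazurin, Ex 544/Em 590 nm; Benchmarks: positive control minus NADH, DMSO neutral control.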
FLuc act counter: affects firefly luciferase, flagging false hits in luciferase stimulation screens. P08659. ATPlite luciferase biochemical, luminescence, 10 min; 0 = ATP-free wells, 1 = DMSO control. activation factor at 10 µM. 200,000 tested, under 10 active. AID 1027;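 active = luciferase activation factor, scaled between plate controls, of at least 2 with compound at 10 µM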
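Assay system: Luciferase/luciferin reagent mix; Medium: PBS as buffer for the ATP substrate; Dosing: test compounds dosed from 2 mM stocks in 100% DMSO; Times: 10 min, room temperature; Signal: luminescence from luciferase reaction; Read-out: luciferase activation; Controls: No-ATP low control, compound-free enzyme-plus-ATP high control.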
* marks the source's active call; other numbers are inactive results.

SMILES	G6PDH CS	FLuc inh counter	Diaph act CS	Diaphorase inh	FLuc act counter
O=C(O)c1cccc(NC2=C(Cl)C(=O)c3ccccc3C2=O)c1	52*	2	0.8	25	1
Cc1ccc(C(=O)O/N=C/c2ccc3c(c2)OCO3)cc1	4	59*	1	4	0.4
O=C(NCC1CCCO1)c1cc(-c2ccc(Cl)cc2Cl)on1 (configuration not stated)	6	71*	1.1	-5	0.3
O=C(c1ccccc1)c1cc(Cl)ccc1N1C(=O)C=CC1=O	7	58*	0.9	11	0.4
Cc1ccc(C2C(C#N)=C(N)SC(N)=C2C#N)o1	21	-4	0.3	66*	1
COc1cc(C(=O)Nc2ccc3c(c2)OCCO3)ccc1OC(C)C	0	41	1	-4	0.6
COC(=O)c1ccccc1-n1cccc1C(=O)NP(=O)(N1CCOCC1)N1CCOCC1	5	1	1.1	-11	1
CCn1nc(C)c(CNC(=O)CCc2nnc(-c3ccc(C(C)=O)s3)o2)c1C	3	-4	1	2	1
Nc1nc(-c2ccccn2)nc(N)c1Cc1ccccc1F	22	57*	0.9	5	0.4
CC(C)CCn1c(N2CCc3ccccc3C2)nc2c1c(=O)[nH]c(=O)n2C	0	-5	0.9	7	1.1
O=C(CS(=O)(=O)c1cn(Cc2ccc(F)cc2)c2ccccc12)N1CCOCC1	8	-4	0.3	69*	1
C/C(=N\N=C(N)N)c1ccc(Cl)cc1Cl	1	-6	0.9	7	1.1
Cc1nc2ccc(Cc3ccc4nc(C)[nH]c4c3)cc2[nH]1	1	-1	1	1	1
Cc1ccc(C(C(=O)NCc2ccco2)N(C(=O)Cc2cccs2)c2cccnc2)cc1 (configuration not stated)	1	-6	1	1	1.1
O=C(NCc1ccc(Cl)cc1)c1cc2ccccn2n1	4	0	0.8	15	1
O=C(Nc1ccc(N2CCOCC2)cc1)c1cnsn1	-1	90*	0.9	5	0.1
c1ccc2oc(-c3csc(N4CCOCC4)n3)cc2c1	5	86*	0.8	22	0.1
Cc1ccc(NC(=O)CN2C(=O)S/C(=C/c3ccc(-c4cccc(C(=O)O)c4)o3)C2=O)cc1	9	-1	0.4	57*	1
COc1ccc2c(c1)oc(=O)c1cc(OC)ccc12	6	21	0.8	19	0.8
Cc1c(C(=O)Nc2ccccc2)cn2c(nc3ccccc32)c1C#N	16	-5	0.9	12	1
COc1cc(NC(=O)c2ccccc2)cc(OC)c1	4	25	1	-1	0.7
COC(=O)c1ccc(/C=C/C(=O)c2cccc(OC)c2)cc1	15	39	0.8	22	0.6
O=[N+]([O-])c1ccc(CSc2nc3ccccc3[nH]2)cc1	-9	65*	1	4	0.4
CN(C)c1cccc(-c2nnc(SCCCC#N)o2)c1	2	56*	0.9	6	0.4
CCCNC(=O)Nc1ccc2c(c1)nc(C)n2C	-2	17	0.9	9	0.8
SMILES	G6PDH CS	FLuc inh counter	Diaph act CS	Diaphorase inh	FLuc act counter
O=c1/c(=C\c2cccnc2)sc2nc3ccccc3n12	2	58*	0.8	18	0.4
CCC(C)NC(=O)c1cc2cc3ccc(OC)cc3nc2s1 (configuration not stated)	7	59*	1.1	-6	0.4
CCOc1cc([N+](=O)[O-])cc(/C=C2/NC(=O)N(Cc3ccccc3F)C2=O)c1O	7	-2	0.4	56*	1
Cc1ccc(-c2cc3cccc[n+]3cc2-c2ccc(C)cc2)cc1	-3	-6	1	-4	1.1
Cn1cc(Cl)c(C(=O)Nc2nc3ccccc3s2)n1	-25	61*	0.9	11	0.4
CN(C(=O)Cn1cccc1C1=NC(c2ccccc2)CO1)c1ccccc1 (configuration not stated)	0	-5	0.9	12	1
c1ccc(-c2nc3ccccc3[nH]2)nc1	19	46	0.9	12	0.5
Cc1ccc2nc(-c3ccc(NS(=O)(=O)c4ccccc4)cc3)sc2c1	-13	1	0.9	8	1
O=C(/C=C\Nc1ccccc1Br)c1ccc2c(c1)OCO2	7	97*	1	-4	0
CN(C)c1oc(-c2ccccc2Cl)nc1P(=O)(c1ccccc1)c1ccccc1	-12	1	0.9	11	1
COc1ccc(-c2nc3ccccc3[nH]2)cc1	1	93*	1	4	0.1
O=C(CSc1ccccc1C(=O)NCc1ccccc1)NC1CCCCCCC1	5	18	0.9	13	0.8
COc1cccc(/C=C/C(=O)c2c(O)cc(C)oc2=O)c1O	0	5	0.9	9	1
C/C(=N\n1nnnc1Nc1ccccc1)c1ccc(N)cc1	2	-2	1	-4	1
N=c1oc2cc(O)ccc2cc1C(=O)Nc1ccccn1	1	16	0.9	13	0.8
COc1ccc(C(=O)Nc2ccc3c(c2)OCCO3)cc1	4	90*	0.9	5	0.1
O=c1/c(=C/c2ccc(O)c([N+](=O)[O-])c2)sc2nc3ccccc3n12	1	21	-0.1	113*	0.8
Cc1sc(NC(=O)/C=C/c2ccc(C(C)C)cc2)c(C#N)c1C	-4	0	1	4	1
COc1ccccc1Nc1nc(C)cc(C)c1C(N)=O	1	-4	0.8	19	1
O=C(Oc1ccc2ccc(OC(=O)N3CCCCCC3)cc2c1)N1CCCCCC1	-2	-4	0.9	9	1
O=C(NCC(=O)N(c1cccnc1)C(C(=O)NC1CCCC1)c1ccc(F)cc1)c1ccco1 (configuration not stated)	1	-1	1	1	1
c1ccc(-c2nnc(CSc3ccc4c(c3)OCCO4)o2)cc1	4	-6	0.4	59*	1.1
Cc1cc(C)n2nc(SCc3nnc(SCc4ccccc4Cl)s3)nc2n1	-10	-2	0.4	58*	1
COc1ccc(C(C(=O)NCCC(C)C)N(CCN2CCOCC2)C(=O)Cn2nnc3ccccc32)c(OC)c1 (configuration not stated)	1	-3	1.1	-10	1
O=C(O)c1cc(/C=C/c2ccc(N3CCOCC3)cc2)nc2ccccc12	10	97*	0.8	17	0
Cc1nnc(N2CCOCC2)c2nn(-c3ccccc3)c(C)c12	-4	-4	0.8	18	1
Cc1cccc(/C=N/n2c(-c3cc(-c4ccccc4)n[nH]3)n[nH]c2=S)c1	1	4	0.8	16	1

High-throughput results from PubChem BioAssay.
